High-throughput results from PubChem.
thrombin 1536: blocks human thrombin protease activity | alpha-thrombin, Boc-VPR-AMC fluorogenic substrate cleavage | AID 1046 | 220,000 tested, 0.26% active | inhibition, % at 5 µM | P00734;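 active = inhibition at or above 40%; inactive = inhibition below 40%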;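 also: 0% = enzyme with no compound and 100% = wells without enzyme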
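signal = AMC fluorescence, 355/460 nm | material = human alpha-thrombin enzyme | control set = enzyme without compound as high, wells lacking enzyme as low | times = reaction at room temperature | read-out basis = percent inhibition scaled between no-compound controls and no-enzyme blanks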
FXIa inh: blocks human coagulation factor XIa protease activity. inhibition, % at 5 µM. 220,000 tested, 0.14% active. purified FXIa, Boc-Glu-Ala-Arg-AMC fluorogenic substrate;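 active = inhibition of at least 40%; inactive = inhibition below 40%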;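 also: fluorescence of freed AMC excited at 355 nm; 0% = enzyme without compound and 100% = no enzyme blank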
FXIIa inh: factor XIIa (human) inhibition | purified FXIIa, Boc-QGR-AMC fluorogenic substrate, 2 h | inhibition, % at 5 µM | 220,000 tested, 0.3% active; in the data active = inhibition above about 40%;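 also: 0% = enzyme with no compound and 100% = blank without enzyme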
EP2 mod: modulates human prostaglandin E2 receptor EP2 signaling; P43116; EP2-expressing cells, cAMP HTRF FRET, PGE2 co-stimulation; induction, % at 25 µM; 260,000 tested, 0.83% active;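 active = compounds whose cAMP rise, as percent of the full-agonist control response, exceeds 60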;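 also: rat C6 glioma line stably carrying human EP2 under a CMV promoter; the protocol text gives 20 µM as final concentration; 100% = response of wells given 1 µM PGE2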
Target sequence (P43116 whole entry, looked up): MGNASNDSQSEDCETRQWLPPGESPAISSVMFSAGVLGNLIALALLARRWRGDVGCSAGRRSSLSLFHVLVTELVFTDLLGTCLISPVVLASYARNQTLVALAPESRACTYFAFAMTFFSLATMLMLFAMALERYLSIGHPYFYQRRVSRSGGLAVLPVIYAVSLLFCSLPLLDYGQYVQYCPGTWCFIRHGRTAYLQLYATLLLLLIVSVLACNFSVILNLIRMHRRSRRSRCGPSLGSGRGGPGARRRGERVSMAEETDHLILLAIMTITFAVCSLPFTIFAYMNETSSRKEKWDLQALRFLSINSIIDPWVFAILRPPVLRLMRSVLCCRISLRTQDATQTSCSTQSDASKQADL
PGE2 EP2 inh: EP2 receptor (human) inhibition | 260,000 tested, 0.52% active | P43116 | C6 glioma cells expressing human EP2, cAMP TR-FRET; cells stimulated with saturating PGE2 | inhibition, % at 25 µM | AID 1422;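 active = percent inhibition above 40 after rounding to a whole number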;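 also: rat C6 glioma host cells with rolipram phosphodiesterase inhibitor present; the protocol text gives 20 µM as final concentration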
hK5 inh: kallikrein 5 (human) inhibition. Q9Y337. recombinant hK5, fluorogenic AMC substrate cleavage. inhibition, % at 5 µM. 210,000 tested, 0.59% active. AID 873;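 active = inhibition of 40% or more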;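 also: 0% = enzyme controls without compound and 100% = no-enzyme blanks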
Target sequence (Q9Y337 67-293 limits assumed): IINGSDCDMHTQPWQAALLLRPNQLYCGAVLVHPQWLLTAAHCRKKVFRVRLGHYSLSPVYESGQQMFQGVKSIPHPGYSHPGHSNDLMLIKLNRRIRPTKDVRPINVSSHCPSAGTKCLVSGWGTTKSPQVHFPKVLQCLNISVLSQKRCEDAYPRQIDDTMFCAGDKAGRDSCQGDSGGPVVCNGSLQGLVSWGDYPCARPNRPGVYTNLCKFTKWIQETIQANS
* = called active by the depositor; nt = no result given; ! = a repeat was not active. Sampled rows, rich in hits. Any-hit rate of the full collection: about 2.1%.

SMILES	thrombin 1536	FXIa inh	FXIIa inh	EP2 mod	PGE2 EP2 inh	hK5 inh
O=C(Cn1cnc2ccccc21)NCCc1nc(-c2cccnc2)n[nH]1	nt	nt	nt	-25	5	nt
COc1ccc(-c2nnc(SCC(=O)N3CCCc4ccccc43)n2-c2ccccc2)cc1OC	nt	nt	nt	-74	8	nt
C=CCn1c2cc(C)sc2c2cnn(CC(=O)NC(C)(C)C)c(=O)c21	nt	nt	nt	-2	nt	nt
CCOc1ccc(NC(=O)CSC2=NCCN2)cc1	5	10	13	-26	4	47*
O=S(=O)(c1ccc(-n2cnnn2)cc1)N(C1CCCCC1)C1CCCCC1	2	-1	9	64*	5	-15
CC(=O)/C=C/c1ccc(C)o1	-8	1	10	16	8	7
Cn1nccc1NC(=O)Nc1cccc(Cl)c1	-2	2	13	-10	6	2
CCOc1ccc(/C=C/c2c([N+](=O)[O-])c(=O)n(C)c(=O)n2C)cc1	-7	3	7	-47	3	1
COc1ccc(C2(NS(=O)(=O)c3cc(N4CCCC4=O)ccc3C)CC2)cc1	nt	nt	nt	-31	4	nt
O=C(Nc1cccc(S(=O)(=O)N2CCOCC2)c1)c1ccc2ccccc2n1	0	2	7	-17	7	3
CCOC(=O)C(CC)(CCC(=O)OC)c1csc(Nc2ccccc2O)n1 (stereo unspecified)	66*	21	21	8	7	19
COC(=O)c1ccc(NC(=O)CSc2nnc3c4c5c(sc4nc(C4CC4)n23)CCCC5)cc1	nt	nt	nt	0	20	nt
Cc1cccc2cc(C(c3nnnn3Cc3ccccc3)N3CCc4ccccc43)c(=O)[nH]c12 (stereo unspecified)	nt	nt	nt	95*	7	nt
CC(=O)c1sc(C(C)(C)C)cc1NC(=O)c1ccccc1C(=O)O	5	4	7	77*	20	-10
O=C(CSc1nc(C2CC2)nc2ccccc12)Nc1ccc(Cl)cc1	nt	nt	nt	-41	19	nt
CN(C)C/C=C(/c1ccc(Br)cc1)c1cccnc1	nt	nt	nt	1	43*!	nt
Cc1ccc(-n2nnnc2SCC(N)=O)cc1C	nt	nt	nt	-23	13	nt
Cc1cc(C(=O)NCC(=O)N2CCC3(CC2)NC(=O)c2ccccc2O3)c(C)o1	nt	nt	nt	-14	6	nt
O=S(=O)(c1ccc2ccccc2c1)N1C=CC(C(F)(F)F)=NCC1	-2	-8	0	-42	18	3
O=C(Nc1sc2c(c1C(=O)NC1CCS(=O)(=O)C1)CCCC2)c1ccccc1 (stereo unspecified)	nt	nt	nt	10	13	nt
S=c1[nH]nc(-c2ccco2)n1/N=C/c1cccc(Cl)c1Cl	-8	18	-2	61*	1	-32
Cc1ccc2c(c1)cc(C)c1nn(CC(=O)NC(C)(C)C)c(=O)n12	nt	nt	nt	-13	4	nt
CC1CC(=O)c2c(cc3c(-c4c(O)cc(O)c5c(O)c6c(cc45)OC(C)CC6=O)c(O)cc(O)c3c2O)O1 (stereo unspecified)	6	8	14	-17	77*	-2
Clc1ccc(Oc2ncnc3oc(-c4ccccc4)cc23)cc1	3	18	33	-12	12	-4
COc1cc(CC(=O)Nc2nccs2)cc(OC)c1OC	5	-1	3	-14	7	43*
SMILES	thrombin 1536	FXIa inh	FXIIa inh	EP2 mod	PGE2 EP2 inh	hK5 inh
Cc1cc(C)c(S(=O)(=O)N2CCC(C(=O)NCc3ccc4c(c3)OCO4)CC2)c(C)c1	nt	nt	nt	-58	4	nt
Cn1c(=O)c2c(nc(N3CCCCC3)n2CCSc2nc3ccccc3s2)n(C)c1=O	-12	0	7	22	0	-24
CCC1(C)Cc2ccccc2-c2nc3n(c(=O)c21)CCCCC3 (stereo unspecified)	-7	-1	4	57	9	-7
COc1ccc(C(OC(=O)c2ccco2)C(=O)NC2CCCCC2)cc1OC (stereo unspecified)	36	8	15	2	8	83*
COc1ccc(C(=O)c2ccccc2)cc1	-1	-10	4	2	2	-10
CSc1nc(Nc2ccccc2)c2ccccc2n1	nt	nt	nt	-38	11	nt
COC(=O)c1sccc1NC(=O)c1ccc(Cl)s1	-10	4	-10	31	3	-11
CCN1/C(=C/c2ccc3cc(C)ccc3[n+]2C)Sc2ccc3sccc3c21	5	-2	2	-60	45*	-4
C=CCNC(=O)Cn1nc(-c2cc(C)oc2C)cc(N)c1=O	nt	nt	nt	-44	5	nt
CCOc1ccc2[nH]c(=O)c(C(c3nnnn3C3CCCC3)N3CCc4ccccc43)cc2c1 (stereo unspecified)	nt	nt	nt	31	7	nt
COC(=O)CNc1n[nH]c(=S)[nH]c1=O	-4	-2	7	15	86*	0
COc1ccc(-c2cc([C@H](O)[C@@H]3CCCCN3)c3ccccc3n2)cc1	nt	nt	nt	-23	50*	nt
Cc1ccc(C)c2[nH]c(=O)c(C(c3nnnn3CCc3ccccc3)N3CCCCC3)cc12 (stereo unspecified)	nt	nt	nt	85*	11	nt
CC(C)c1[nH]nc2c1C(c1ccccc1Cl)C(C#N)=C(N)O2 (stereo unspecified)	nt	nt	nt	14	19	nt
CCCOP(=O)(c1ccc(N(C)C)cc1)C(O)c1ccncc1 (stereo unspecified)	66*	11	15	6	4	15
Cc1ccc(S(=O)(=O)N2CCSC2)cc1C	-6	-6	-8	-14	109*!	-2
Cc1cc(=O)oc2cc(OC(=O)CCN3C(=O)c4ccccc4C3=O)ccc12	8	-14	63*	19	5	-25
CC(NC(=O)c1cnc2n(c1=O)CCS2)c1ccccc1 (stereo unspecified)	-2	-5	5	21	19	41*
O=C(NNc1cc(N2CCOCC2)nc(N2CCOCC2)n1)c1ccc([N+](=O)[O-])cc1	3	31	22	-1	9	68*
O=C(NCc1ccco1)C1CC(c2ccccc2O)=NO1 (stereo unspecified)	-5	-7	2	-72	11	-4
COc1ccc2[nH]c(=O)c(CN(Cc3cccs3)C(c3nnnn3C(C)(C)C)C(C)C)cc2c1 (stereo unspecified)	nt	nt	nt	69*	14	nt
COCc1nc2ccccc2n1Cc1ccc(C)cc1	nt	nt	nt	11	12	nt
Cc1cc2ccccc2n2c(SCC(=O)Nc3nc4c(s3)CCCC4)nnc12	nt	nt	nt	-21	18	nt
O=C(CSc1nnc(CNc2ccc(F)cc2)n1Cc1ccccc1)NCc1ccccc1	-1	6	13	-9	14	-8
CNC(=S)Nc1cccc(C(=O)OC)c1	9	5	32	20	3	51*
COc1cc(/C=C/c2ccc3c([N+](=O)[O-])cccc3n2)ccc1OCC(=O)O	1	5	13	44	2	8
O=C(N/N=C/c1ccccn1)c1cc(-c2ccc3ccccc3c2)n[nH]1	-9	-6	-3	-9	51*	-15
